Data: ChEMBL document CHEMBL1275303, “Synthesis and antimicrobial activity of 2-substituted [4-(1,3,4-oxadiazol-2-yl methyl)] phthalazin-1(2H)-one derivatives” (2010)

Legend:
Aspergillus flavus [1] = assay: Antimicrobial activity against Aspergillus flavus at 100 ug/mL after 72 hrs by well plate method; format: functional; conditions: read-out: IZ
Bacillus subtilis [2] = assay: Antimicrobial activity against Bacillus subtilis at 50 ug/mL after 24 hrs by well plate method; format: functional; conditions: read-out: IZ
In short: (§1)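 Agar well diffusion in nutrient agar. About 1 cm³ of a 24 h broth culture was placed in sterile dishes, and molten agar at 45 °C was poured over it and set. 6 mm wells were bored and filled with compound in DMSO (100 or 50). Plates were incubated 24 h at 37 °C, and the inhibition zone was read in mm. Duplicate runs, with standard deviation; amoxicillin as reference.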

Staphylococcus aureus [3] = assay: Antimicrobial activity against Staphylococcus aureus at 100 ug/mL after 24 hrs by well plate method; format: functional; conditions: read-out: IZ; in short: as §1
Staphylococcus aureus [4] = assay: Antimicrobial activity against Staphylococcus aureus at 50 ug/mL after 24 hrs by well plate method; format: functional; conditions: read-out: IZ; in short: as §1
Salmonella typhi [5] = assay: Antimicrobial activity against Salmonella typhi at 50 ug/mL after 24 hrs by well plate method; format: functional, Salmonella enterica subsp. enterica serovar Typhi; conditions: Salmonella enterica, read-out: IZ
In short: (§2)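 Agar well diffusion in nutrient agar: about 1 cm³ of a 24 h broth culture placed in a sterile dish, molten agar at 45 °C poured over it and allowed to set. 6 mm holes cut with a sterile cork borer and filled with compound solution in DMSO. Incubated 24 h at 37 °C; inhibition zone diameter read in mm. Run in duplicate, standard deviation calculated.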

Salmonella typhi [6] = assay: Antimicrobial activity against Salmonella typhi at 100 ug/mL after 24 hrs by well plate method; format: functional, Salmonella enterica subsp. enterica serovar Typhi; conditions: Salmonella enterica, read-out: IZ; in short: as §2
Nannizzia gypsea [7] = assay: Antimicrobial activity against Microsporum gypseum at 50 ug/mL after 72 hrs by well plate method; format: functional; conditions: read-out: IZ
In short: (§3)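 Antifungal well-plate assay on Sabouraud dextrose agar using a 72 h old broth culture of the fungal strain. Wells were filled with compound dissolved in DMSO (100 or 50), and the zone of inhibition around each well was measured. […] served as reference.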

Escherichia coli [8] = assay: Antimicrobial activity against Escherichia coli at 100 ug/mL after 24 hrs by well plate method; format: functional; conditions: read-out: IZ; in short: as §1
[9] = system: Chrysosporium keratinophilum; assay: Antimicrobial activity against Chrysosporium keratinophilum at 50 ug/mL after 72 hrs by well plate method; format: functional; conditions: read-out: IZ; in short: as §3
Bacillus subtilis [10] = assay: Antimicrobial activity against Bacillus subtilis at 100 ug/mL after 24 hrs by well plate method; format: functional; conditions: read-out: IZ; in short: as §1
Aspergillus flavus [11] = assay: Antimicrobial activity against Aspergillus flavus at 50 ug/mL after 72 hrs by well plate method; format: functional; conditions: read-out: IZ
Candida albicans [12] = assay: Antimicrobial activity against Candida albicans at 50 ug/mL after 72 hrs by well plate method; format: functional; conditions: read-out: IZ; in short: as §3
Escherichia coli [13] = assay: Antimicrobial activity against Escherichia coli at 50 ug/mL after 24 hrs by well plate method; format: functional; conditions: read-out: IZ; in short: as §1
Nannizzia gypsea [14] = assay: Antimicrobial activity against Microsporum gypseum at 100 ug/mL after 72 hrs by well plate method; format: functional; conditions: read-out: IZ; in short: as §3
Candida albicans [15] = assay: Antimicrobial activity against Candida albicans at 100 ug/mL after 72 hrs by well plate method; format: functional; conditions: read-out: IZ; in short: as §3
[16] = system: Chrysosporium keratinophilum; assay: Antimicrobial activity against Chrysosporium keratinophilum at 100 ug/mL after 72 hrs by well plate method; format: functional; conditions: read-out: IZ; in short: as §3

Structure (SMILES)	zone of inhibition at 100 µg/mL (Aspergillus flavus [1]) [mm]	zone of inhibition at 50 µg/mL (Bacillus subtilis [2]) [mm]	zone of inhibition at 100 µg/mL (Staphylococcus aureus [3]) [mm]	zone of inhibition at 50 µg/mL (Staphylococcus aureus [4]) [mm]	zone of inhibition at 50 µg/mL (Salmonella typhi [5]) [mm]	zone of inhibition at 100 µg/mL (Salmonella typhi [6]) [mm]	zone of inhibition at 50 µg/mL (Nannizzia gypsea [7]) [mm]	zone of inhibition at 100 µg/mL (Escherichia coli [8]) [mm]	zone of inhibition at 50 µg/mL [9] [mm]	zone of inhibition at 100 µg/mL (Bacillus subtilis [10]) [mm]	zone of inhibition at 50 µg/mL (Aspergillus flavus [11]) [mm]	zone of inhibition at 50 µg/mL (Candida albicans [12]) [mm]	zone of inhibition at 50 µg/mL (Escherichia coli [13]) [mm]	zone of inhibition at 100 µg/mL (Nannizzia gypsea [14]) [mm]	zone of inhibition at 100 µg/mL (Candida albicans [15]) [mm]	zone of inhibition at 100 µg/mL [16] [mm]
O=c1c2ccccc2c(Cc2nnc(-c3ccc(F)cc3)o2)nn1Cc1ccc(Cl)nc1	4	3	6	4	3	7.5	4	10	0	5	2	2.5	8	6.5	4.5	1.5
O=c1c2ccccc2c(Cc2nnc(C3CC3)o2)nn1CCN1CCOCC1	5	3.5	1.5	0	2.5	6.5	3.5	5	0.5	5.5	2.5	2.5	1.5	6	4.5	2.5
O=c1c2ccccc2c(Cc2nnc(-c3ccc(Cl)nc3)o2)nn1Cc1ccc(Cl)nc1	6.5	5.5	10.5	7.5	2.5	6.5	4	12.5	4.5	8	3.5	8.5	7.5	7	11.5	6.5
O=c1c2ccccc2c(Cc2nnc(-c3ccsc3)o2)nn1Cc1cnc(Cl)s1	8.5	4	10	7	7	12	6.5	16	5.5	8	3.5	4.5	10	9.5	8.5	11.5
O=c1c2ccccc2c(Cc2nnc(C3CC3)o2)nn1Cc1cnc(Cl)s1	6	2	4.5	2	4	7.5	4.5	11.5	0.5	5.5	3.5	3.5	9	7	5.5	3.5
O=c1c2ccccc2c(Cc2nnc(C(F)(F)F)o2)nn1Cc1cnc(Cl)s1	4.5	3	7	4	3	5.5	3	6.5	2	5	1.5	0.5	3	5.5	3.5	5.5
O=c1c2ccccc2c(Cc2nnc(-c3ccc(F)cc3)o2)nn1Cc1cnc(Cl)s1	5	2	9	5	5	9	4	9	0	4.5	2	2.5	5	8.5	5.5	2.5
Cc1ccccc1-c1nnc(Cc2nn(CCN3CCOCC3)c(=O)c3ccccc23)o1	3	2.5	3.5	1.5	2.5	5	1	5.5	0	4.5	1.5	0	2.5	2	1.5	2.5
Cc1ccccc1-c1nnc(Cc2nn(Cc3cnc(Cl)s3)c(=O)c3ccccc23)o1	2	2	2	0	3	5	1	6	0	5	1	0	6	3	3.5	3.5
Cc1ccccc1-c1nnc(Cc2nn(Cc3ccc(Cl)nc3)c(=O)c3ccccc23)o1	4	0	6.5	4.5	1	3	1	7	0	2.5	1	0	4.5	3	3	1.5
CC1(C)S[C@@H]2[C@H](NC(=O)[C@H](N)c3ccc(O)cc3)C(=O)N2[C@H]1C(=O)O [AMOXICILLIN]		10.5	16.5	12.5	12	20.5		18.5		14.5			15			
O=c1c2ccccc2c(Cc2nnc(-c3ccc(Cl)cc3)o2)nn1CCN1CCOCC1	1	2	8	5	3	4.5	1	7	0	4	0	1	3	3	3.5	1.5
O=c1c2ccccc2c(Cc2nnc(-c3ccc(Cl)nc3)o2)nn1CCN1CCOCC1	8	4.5	7	3.5	3.5	6.5	4	5.5	1.5	9	4.5	6.5	1.5	9.5	10.5	4.5
Cc1ncc([N+](=O)[O-])n1CCO [METRONIDAZOLE]	17.5						14		11		13.5	15		17	19.5	14
